pEC50: −log10 of the molar value.
How the values were obtained:
[1] = molecular target: T1, Peroxisome proliferator-activated receptor alpha (Homo sapiens, UniProt Q07869); assay: Agonist activity at human PPARalpha expressed in CV1 cells by transactivation assay; format: functional, cell-based, CV-1
T1 sequence (Q07869 whole entry): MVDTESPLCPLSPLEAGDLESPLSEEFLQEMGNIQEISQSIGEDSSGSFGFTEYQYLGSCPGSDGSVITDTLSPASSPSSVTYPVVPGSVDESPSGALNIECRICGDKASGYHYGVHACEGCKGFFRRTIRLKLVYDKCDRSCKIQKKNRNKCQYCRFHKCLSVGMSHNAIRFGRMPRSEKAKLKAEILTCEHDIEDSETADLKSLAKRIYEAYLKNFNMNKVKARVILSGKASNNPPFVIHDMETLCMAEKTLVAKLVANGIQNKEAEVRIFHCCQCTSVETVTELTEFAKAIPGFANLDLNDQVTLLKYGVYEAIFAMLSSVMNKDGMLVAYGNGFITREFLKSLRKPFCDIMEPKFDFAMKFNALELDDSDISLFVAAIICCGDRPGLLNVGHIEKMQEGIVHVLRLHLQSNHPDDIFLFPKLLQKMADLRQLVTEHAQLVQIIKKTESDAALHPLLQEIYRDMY

[2] = molecular target: T2, Peroxisome proliferator-activated receptor gamma (Homo sapiens) (UniProt P37231); assay: Agonist activity at human PPARgamma expressed in CV1 cells at 10 uM by transactivation assay; format: functional, cell-based; settings: CV-1
T2 sequence (whole entry): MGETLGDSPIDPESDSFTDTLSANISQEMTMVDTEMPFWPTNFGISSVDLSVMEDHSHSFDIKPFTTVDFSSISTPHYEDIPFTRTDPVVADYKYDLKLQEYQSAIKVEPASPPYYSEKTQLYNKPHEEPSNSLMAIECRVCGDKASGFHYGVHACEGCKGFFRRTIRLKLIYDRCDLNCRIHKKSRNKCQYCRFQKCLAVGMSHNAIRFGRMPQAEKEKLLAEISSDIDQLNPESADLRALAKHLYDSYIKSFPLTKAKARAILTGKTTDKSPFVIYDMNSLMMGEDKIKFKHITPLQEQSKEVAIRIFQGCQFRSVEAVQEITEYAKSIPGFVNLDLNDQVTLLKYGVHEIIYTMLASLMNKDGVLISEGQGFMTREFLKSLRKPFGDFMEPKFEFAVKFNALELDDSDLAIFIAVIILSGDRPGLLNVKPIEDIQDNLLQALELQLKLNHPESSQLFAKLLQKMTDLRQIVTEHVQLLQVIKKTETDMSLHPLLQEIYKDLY
In short: (§1)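 Human full-length PPAR subtype (pSG5) cotransfected into CV-1 cells with a PPRE (rat acyl-CoA oxidase, ×3)–TK firefly luciferase reporter and a Renilla TK control. Cells were cultured in DMEM/10% FBS at 37 °C under 5% CO2, then exposed to compound at 10 µM (0.1% DMSO final) for 48 h. The dual-luciferase read-out is given as a percentage of the positive control's maximum activity (n = 2).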

[3] = molecular target: T3, Peroxisome proliferator-activated receptor delta (Homo sapiens) (UniProt Q03181); assay: Agonist activity at human PPARdelta expressed in CV1 cells at 10 uM by transactivation assay; format: functional, cell-based; settings: CV-1; in short: as §1
T3 sequence (whole entry): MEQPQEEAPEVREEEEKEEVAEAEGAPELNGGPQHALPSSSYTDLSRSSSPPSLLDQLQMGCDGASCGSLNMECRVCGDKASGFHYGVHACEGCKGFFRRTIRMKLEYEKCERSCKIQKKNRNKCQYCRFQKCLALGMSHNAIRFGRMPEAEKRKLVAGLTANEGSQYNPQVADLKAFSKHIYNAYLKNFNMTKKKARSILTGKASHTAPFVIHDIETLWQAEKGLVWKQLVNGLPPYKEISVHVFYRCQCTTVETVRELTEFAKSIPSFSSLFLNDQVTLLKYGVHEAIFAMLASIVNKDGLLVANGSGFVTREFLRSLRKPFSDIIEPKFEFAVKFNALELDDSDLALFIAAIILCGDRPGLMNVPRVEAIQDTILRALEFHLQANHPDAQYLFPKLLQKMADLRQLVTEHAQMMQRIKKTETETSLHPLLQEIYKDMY

[4] = molecular target: T4, Peroxisome proliferator-activated receptor alpha (Mus musculus, UniProt P23204); assay: Agonist activity at mouse PPARalpha expressed in CV1 cells by transactivation assay; format: functional, cell-based, CV-1
T4 sequence (P23204 whole entry): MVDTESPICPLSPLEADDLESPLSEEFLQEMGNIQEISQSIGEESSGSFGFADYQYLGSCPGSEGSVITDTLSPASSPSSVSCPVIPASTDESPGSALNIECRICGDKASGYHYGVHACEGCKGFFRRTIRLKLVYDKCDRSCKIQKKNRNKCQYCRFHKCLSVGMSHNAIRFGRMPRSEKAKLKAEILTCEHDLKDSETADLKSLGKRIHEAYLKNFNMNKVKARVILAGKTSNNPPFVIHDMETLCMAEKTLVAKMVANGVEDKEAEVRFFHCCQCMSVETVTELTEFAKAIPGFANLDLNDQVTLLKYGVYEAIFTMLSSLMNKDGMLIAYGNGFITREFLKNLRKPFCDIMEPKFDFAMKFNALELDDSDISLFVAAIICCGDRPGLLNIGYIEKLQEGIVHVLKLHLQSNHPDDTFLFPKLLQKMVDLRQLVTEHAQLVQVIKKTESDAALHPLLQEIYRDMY

Mus musculus [5] = assay: Hypoglycemic effect on diabetic KK-Ay mouse assessed as reduction of plasma glucose level at 1 mg/kg/day, po after 4 days; format: functional; design: scale not given: the % may be the effect or the level left
In short: (§2)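 Male KK-Ay mice, 10 weeks old and fed chow ad libitum, were dosed orally once daily for 4 days (n = 5) with suspensions in 0.5% methylcellulose. On the day after the last dose, nonfasted tail-vein plasma was assayed enzymatically for TG and glucose. Vena cava plasma taken under pentobarbital had lipoprotein cholesterol measured by HPLC with on-line enzymatic detection. Values are % change of the group mean from vehicle controls.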

Mus musculus [6] = assay: Hypolipidemic effect on diabetic KK-Ay mouse assessed as reduction of plasma VLDL cholesterol level at 1 mg/kg/day, po after 4 days; format: functional; design: scale not given: the % may be the effect or the level left; in short: as §2
Mus musculus [7] = assay: Hypolipidemic effect on diabetic KK-Ay mouse assessed as increase in plasma HDL cholesterol level at 1 mg/kg/day, po after 4 days; format: functional; in short: as §2
[8] = molecular target: T5, Peroxisome proliferator-activated receptor gamma (Mus musculus, UniProt P37238); assay: Agonist activity at mouse PPARgamma expressed in CV1 cells by transactivation assay; format: functional, cell-based, CV-1
T5 sequence (P37238 whole entry): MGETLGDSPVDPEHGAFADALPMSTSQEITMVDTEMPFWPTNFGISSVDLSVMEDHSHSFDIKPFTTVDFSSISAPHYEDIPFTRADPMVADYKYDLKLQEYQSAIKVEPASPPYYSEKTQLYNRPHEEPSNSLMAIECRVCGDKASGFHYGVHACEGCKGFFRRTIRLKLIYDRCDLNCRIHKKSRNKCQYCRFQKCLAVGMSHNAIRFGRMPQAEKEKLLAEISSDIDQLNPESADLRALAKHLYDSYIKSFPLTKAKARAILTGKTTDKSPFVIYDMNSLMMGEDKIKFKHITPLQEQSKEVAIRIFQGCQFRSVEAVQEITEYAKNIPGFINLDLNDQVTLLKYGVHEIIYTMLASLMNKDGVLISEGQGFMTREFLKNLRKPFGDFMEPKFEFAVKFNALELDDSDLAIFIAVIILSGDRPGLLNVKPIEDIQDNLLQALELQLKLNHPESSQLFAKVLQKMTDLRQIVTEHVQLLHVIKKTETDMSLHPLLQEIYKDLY

[9] = Selectivity for mouse PPARalpha over human PPARalpha
Mus musculus [10] = assay: Hypolipidemic effect on diabetic KK-Ay mouse assessed as reduction of plasma triglyceride level at 1 mg/kg/day, po after 4 days; format: functional; design: scale not given: the % may be the effect or the level left; in short: as §2
[11] = molecular target: T6, Peroxisome proliferator-activated receptor gamma (Homo sapiens, UniProt P37231); assay: Agonist activity at human PPARgamma expressed in CV1 cells by transactivation assay; format: functional, cell-based, CV-1
T6 sequence (P37231 whole entry): T2 sequence (whole entry)

Homo sapiens = species: Homo sapiens; assay: Selectivity for human PPARalpha over human PPARgamma
[12] = molecular target: T7, Peroxisome proliferator-activated receptor gamma (Mus musculus) (UniProt P37238); assay: Agonist activity at mouse PPARgamma expressed in CV1 cells at 10 uM by transactivation assay; format: functional, cell-based; settings: CV-1
T7 sequence (whole entry): T5 sequence (P37238 whole entry)

[13] = molecular target: T8, Peroxisome proliferator-activated receptor alpha (Homo sapiens) (UniProt Q07869); assay: Agonist activity at human PPARalpha expressed in CV1 cells at 10 uM by transactivation assay; format: functional, cell-based; settings: CV-1; in short: as §1
T8 sequence (whole entry): T1 sequence (Q07869 whole entry)

[14] = molecular target: T9, Peroxisome proliferator-activated receptor delta (Homo sapiens, UniProt Q03181); assay: Agonist activity at human PPARdelta expressed in CV1 cells by transactivation assay; format: functional, cell-based, CV-1
T9 sequence (Q03181 whole entry): T3 sequence (whole entry)

| SMILES | pEC50 [1] | Activity [2] [%] | Activity [3] [%] | pEC50 [4] | pEC50 [8] | Selectivity ratio [9] | pEC50 [11] | Selectivity ratio (Homo sapiens) | Activity [12] [%] | Activity [13] [%] | pEC50 [14] | Activity (Mus musculus [5]) [%] | Activity (Mus musculus [6]) [%] | Activity (Mus musculus [7]) [%] | Activity (Mus musculus [10]) [%] |
| --- | --- | --- | --- | --- | --- | --- | --- | --- | --- | --- | --- | --- | --- | --- | --- |
| Cc1ccc(-c2nc(CCCC[C@H]3CO[C@@](C)(C(=O)O)OC3)c(C)o2)cc1F | 8.00 | 45 | 25 | 7.00 | 5.00 | 10 | – | – | – | – | – | -12 | -63 | 21 | -53 |
| Cc1ccc(-c2nc(CCCC[C@H]3CO[C@@](C)(C(=O)O)OC3)c(C(F)(F)F)o2)cc1 | 6.52 | – | 24 | – | – | – | 5.52 | – | – | – | – | – | – | – | – |
| Cc1ccc(-c2nc(CCCC[C@H]3CO[C@@](C)(C(=O)O)OC3)c(C)o2)c(C)c1 | 7.52 | 35 | 16 | – | – | – | – | – | – | – | – | – | – | – | – |
| Cc1ccc(-c2nc(CCCC[C@H]3CO[C@@](C)(C(=O)O)OC3)c(C)o2)cc1C | 8.52 | 42 | 0 | 7.52 | – | 10 | – | – | 42 | – | – | -32 | -92 | 21 | -89 |
| Cc1ccc(-c2nc(CCCC[C@H]3CO[C@@](C)(C(=O)O)OC3)c(C)n2C)cc1 | – | 0 | 0 | – | – | – | – | – | – | 6 | – | – | – | – | – |

Second part, led by results:

| pEC50 [1] | Activity [2] [%] | Activity [3] [%] | pEC50 [4] | pEC50 [8] | Selectivity ratio [9] | pEC50 [11] | Selectivity ratio (Homo sapiens) | Activity [12] [%] | Activity [13] [%] | pEC50 [14] | SMILES | Activity (Mus musculus [5]) [%] | Activity (Mus musculus [6]) [%] | Activity (Mus musculus [7]) [%] | Activity (Mus musculus [10]) [%] |
| --- | --- | --- | --- | --- | --- | --- | --- | --- | --- | --- | --- | --- | --- | --- | --- |
| 8.00 | – | 0 | – | – | – | 5.52 | 300 | – | – | – | CCc1ccc(-c2nc(CCCC[C@H]3CO[C@@](C)(C(=O)O)OC3)c(C)o2)cc1 | – | – | – | – |
| 7.52 | 18 | 20 | – | – | – | – | – | – | – | – | COc1ccc(-c2nc(CCCC[C@H]3CO[C@@](C)(C(=O)O)OC3)c(C)o2)cc1 | – | – | – | – |
| – | 31 | 7 | 7.52 | – | – | 5.02 | – | 45 | – | < 4.00 | Cc1ccc(-c2nc(CCCC[C@H]3CO[C@@](C)(C(=O)O)OC3)c(C)o2)cc1 | -21 | -50 | 34 | -71 |
| 7.52 | 41 | 34 | – | – | – | – | – | – | – | – | Cc1oc(-c2ccc(C(F)(F)F)cc2)nc1CCCC[C@H]1CO[C@@](C)(C(=O)O)OC1 | – | – | – | – |

— ChEMBL document CHEMBL1143171, “Structure-activity studies on 1,3-dioxane-2-carboxylic acid derivatives, a novel class of subtype-selective peroxisome proliferator-activated receptor alpha (PPARalpha) agonists” (Bioorg Med Chem, 2008)
